ChEMBL document CHEMBL1144729, “N-pyridin-3-yl- and N-quinolin-3-yl-benzamides: modulators of human vanilloid receptor 1 (TRPV1)” (Bioorg Med Chem Lett, 2008)

Key:
[1] = target: T1, Transient receptor potential cation channel subfamily V member 1 (Homo sapiens, UniProt Q8NER1); assay: Activity at human TRPV1 in HEK cells assessed by measuring capsaicin-induced calcium level by FLIPR technology; assay type: cell-based, HEK293
In short: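 Stably transfected hTRPV1/HEK cells plated on poly-D-lysine and used 2 days later. Loaded with Fluo-3/AM for 1 h, then given a single concentration of compound. Antagonist potency protocol taken from earlier work.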

[2] = target: T1, Transient receptor potential cation channel subfamily V member 1; assay: Displacement of [3H]RTX from human TRPV1 receptor expressed in HEK293 cells; assay type: cell-based
In short: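 Membranes from HEK293 stably expressing human TRPV1, prepared by homogenisation and differential centrifugation. Binding buffer: 20 mM Hepes pH 7.4, 5.8 mM NaCl, 320 mM sucrose, 2 mM MgCl2, 0.75 mM CaCl2, 5 mM KCl. Incubated 60 min at 37 °C with 0.3–0.6 nM [3H]-RTX. Cooled on ice, alpha-acid glycoprotein added, pellet counted by scintillation. Nonspecific binding defined with 200 nM unlabeled RTX.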

[3] = Metabolic stability in human liver microsomes after 15 mins; assay type: ADME, Microsome; conditions: read-out: Stability
In short: (§1)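 Compound incubated with rat or human liver microsomes. Percent of parent remaining measured after 15 min.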

[4] = Metabolic stability in rat liver microsomes after 15 mins; assay type: ADME, Microsome; conditions: read-out: Stability; in short: as §1
[5] = Clearance in Sprague-Dawley rat; assay type: ADME, organism-based; conditions: in vivo
In short: (§2)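 Pharmacokinetics measured in male Sprague–Dawley rats after intravenous and oral dosing.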

[6] = Elimination half life in Sprague-Dawley rat; assay type: ADME, organism-based; conditions: in vivo; in short: as §2
[7] = Oral bioavailability in Sprague-Dawley rat; assay type: ADME, organism-based; conditions: in vivo; in short: as §2
Rattus norvegicus = assay: Reversal of CFA-induced thermal hyperalgesia in Sprague-Dawley rat at 30 mg/kg, po; assay type: functional
In short: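 Thermal hyperalgesia induced by CFA injection in Sprague–Dawley rats. Radiant-heat withdrawal latency measured on a warm glass surface after about 10 min acclimation, before and 24 h after CFA. Single oral dose given, latencies reassessed at 100 min post-dose and compared with vehicle. Analysis by two-way ANOVA with Bonferroni post hoc test, p < 0.05.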

T1 sequence (Q8NER1 whole entry): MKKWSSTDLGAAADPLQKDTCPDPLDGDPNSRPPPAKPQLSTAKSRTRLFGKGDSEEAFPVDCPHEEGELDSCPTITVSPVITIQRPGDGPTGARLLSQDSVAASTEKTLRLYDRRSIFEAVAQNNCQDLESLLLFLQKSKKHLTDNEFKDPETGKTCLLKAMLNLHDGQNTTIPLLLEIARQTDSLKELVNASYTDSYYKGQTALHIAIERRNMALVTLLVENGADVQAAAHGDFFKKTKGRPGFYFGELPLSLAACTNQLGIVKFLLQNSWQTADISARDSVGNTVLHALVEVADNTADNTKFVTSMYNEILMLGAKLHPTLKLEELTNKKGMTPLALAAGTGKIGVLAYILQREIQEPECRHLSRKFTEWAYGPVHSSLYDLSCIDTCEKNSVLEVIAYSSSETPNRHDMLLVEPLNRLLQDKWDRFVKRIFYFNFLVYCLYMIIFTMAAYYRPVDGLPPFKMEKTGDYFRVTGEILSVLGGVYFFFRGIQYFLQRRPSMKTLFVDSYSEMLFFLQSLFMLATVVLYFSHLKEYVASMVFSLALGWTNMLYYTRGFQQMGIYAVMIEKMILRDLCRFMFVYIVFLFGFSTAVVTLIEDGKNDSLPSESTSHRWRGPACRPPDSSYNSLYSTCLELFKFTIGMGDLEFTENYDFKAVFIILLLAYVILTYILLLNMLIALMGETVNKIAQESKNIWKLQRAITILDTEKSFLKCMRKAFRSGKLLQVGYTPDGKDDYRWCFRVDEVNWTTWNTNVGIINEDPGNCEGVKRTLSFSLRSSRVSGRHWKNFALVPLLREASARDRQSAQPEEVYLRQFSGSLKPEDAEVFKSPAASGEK

CCCCN(C)c1ccc(C(=O)Nc2cnc3ccccc3c2)cc1
IC50 [1]: 66 nM

CCCCCCCCN(C)c1ccc(C(=O)Nc2cnc3ccccc3c2)cc1
Ki [2]: 15 nM

CCCCCCCCCCc1ccc(C(=O)Nc2cccnc2)cc1
Ki [2]: 607 nM | EC50 [1]: > 30000 nM

CCCCc1ccc(C(=O)Nc2cnc3ccccc3c2)cc1
Ki [2]: 53 nM | IC50 [1]: 230 nM

CCCc1ccc(C(=O)Nc2cnc3ccccc3c2)cc1
Ki [2]: 60 nM | IC50 [1]: 130 nM

CCCCCc1ccc(CC(=O)Nc2cccnc2)cc1
Ki [2]: 7260 nM | EC50 [1]: > 5000 nM

CCCCCc1ccc(NC(=O)c2cccnc2)cc1
Ki [2]: > 3000 nM | EC50 [1]: > 5000 nM

CN(CC1CCCCC1)c1ccc(C(=O)Nc2cnc3ccccc3c2)cc1
Ki [2]: 16 nM | IC50 [1]: 170 nM

CCCCCCCc1ccc(C(=O)Nc2cnc3ccccc3c2)cc1
Ki [2]: 3520 nM | IC50 [1]: > 30000 nM

CN(c1ccc(C(=O)Nc2cnc3ccccc3c2)cc1)C1CCCCC1
remaining at 0.25 h [3]: 25% | remaining at 0.25 h [4]: 45% | clearance [5]: 20 mL/min/kg | half-life [6]: 1.67 h | bioavailability [7]: 70% | Activity (Rattus norvegicus): > 80%
